The target of assay [1] is Amyloid-beta precursor protein (Homo sapiens) (UniProt P05067). Briefly: Inhibition of self-induced amyloid beta (1 to 42 residues) (unknown origin) aggregation at 20 uM incubated at 24 hrs by fluorimetry-based thioflavin T assay. A digest of the protocol:
(§1)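 Aβ1-42 pretreated with HFIP (1 mg mL−1) and dried, then incubated with compound (20 μM) at 37 °C for 24 h; an aliquot transferred and incubated further to 48 h. Glycine–NaOH buffer pH 8.0 with 5 μM ThT added; fluorescence read at 440–485 nm. % inhibition calculated against the Aβ-only control taken as 0%.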

The target of assay [2] is T1, Amine oxidase [flavin-containing] A (Homo sapiens, UniProt P21397).
T1 sequence (P21397 whole entry): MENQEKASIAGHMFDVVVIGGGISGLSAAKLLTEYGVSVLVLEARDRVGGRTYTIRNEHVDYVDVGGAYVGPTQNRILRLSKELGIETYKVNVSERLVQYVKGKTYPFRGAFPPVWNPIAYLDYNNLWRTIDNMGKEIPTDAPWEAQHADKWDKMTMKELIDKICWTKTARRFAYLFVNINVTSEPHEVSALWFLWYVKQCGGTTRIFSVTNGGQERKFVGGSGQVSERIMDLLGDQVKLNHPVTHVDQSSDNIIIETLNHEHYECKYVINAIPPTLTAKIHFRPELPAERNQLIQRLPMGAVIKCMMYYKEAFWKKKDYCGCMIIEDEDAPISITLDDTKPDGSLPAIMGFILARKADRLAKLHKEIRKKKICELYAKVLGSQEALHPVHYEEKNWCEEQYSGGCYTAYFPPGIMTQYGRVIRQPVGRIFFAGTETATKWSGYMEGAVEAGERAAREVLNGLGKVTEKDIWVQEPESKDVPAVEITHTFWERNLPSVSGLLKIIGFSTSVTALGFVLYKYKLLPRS
In words: Inhibition of recombinant MAO-A (unknown origin) at 20 uM preincubated for 30 mins followed substrate addition by Amplex Red reagent based fluorescence analysis relative to control. A digest of the protocol:
(§2)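 Recombinant MAO enzyme preincubated with compound 30 min at 37 °C; substrate, HRP and Amplex Red working solution then added; H2O2 formation read at 37 °C by fluorescence, ex 545/em 590 nm. Screening at 20 μM as % inhibition versus control; IC50 only for compounds above 50% inhibition at 20 μM; triplicate (n = 3).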

The target of assay [3] is Amyloid-beta precursor protein (Homo sapiens) (UniProt P05067). In words: Inhibition of self-induced amyloid beta (1 to 42 residues) (unknown origin) aggregation at 20 uM incubated at 48 hrs by fluorimetry-based thioflavin T assay. A digest of the protocol:
as §1

Assay [4] concerns the target T2, Amine oxidase [flavin-containing] B (Homo sapiens, UniProt P27338).
T2 sequence (P27338 whole entry): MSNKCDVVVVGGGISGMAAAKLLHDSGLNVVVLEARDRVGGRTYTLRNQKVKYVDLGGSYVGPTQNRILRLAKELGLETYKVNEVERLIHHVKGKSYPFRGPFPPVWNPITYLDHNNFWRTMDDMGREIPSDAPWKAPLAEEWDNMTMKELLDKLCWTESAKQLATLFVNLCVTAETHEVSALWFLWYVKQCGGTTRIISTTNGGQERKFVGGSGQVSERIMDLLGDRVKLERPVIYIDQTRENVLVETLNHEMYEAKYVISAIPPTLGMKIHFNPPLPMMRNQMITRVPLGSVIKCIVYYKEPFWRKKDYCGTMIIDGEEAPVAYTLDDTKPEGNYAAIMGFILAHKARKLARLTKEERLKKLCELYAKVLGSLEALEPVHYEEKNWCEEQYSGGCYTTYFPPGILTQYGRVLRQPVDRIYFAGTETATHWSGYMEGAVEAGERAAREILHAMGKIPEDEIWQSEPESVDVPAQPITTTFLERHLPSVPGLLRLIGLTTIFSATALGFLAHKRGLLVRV
Briefly: Inhibition of recombinant MAO-B (unknown origin) at 20 uM preincubated for 30 mins followed substrate addition by Amplex Red reagent based fluorescence analysis relative to control. A digest of the protocol: as §2

The target in assay [5] is T3, Cholinesterase (Homo sapiens, UniProt P06276). In words: Inhibition of recombinant BuChE (unknown origin) using BTCI as substrate at 20 uM preincubated for 30 mins followed by substrate addition by TECAN multiplate reader analysis relative to control. A digest of the protocol: (§3)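 Ellman method as for AChE, using butyrylcholinesterase with BTCI as substrate. Enzyme and compound preincubated 30 min at 37 °C in a CO2 incubator, then DTNB and BTCI added; absorbance read at 417 nm. Screening at 20 μM as % inhibition; IC50 for compounds exceeding 50% inhibition at 20 μM. Triplicate.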

The target in assay [6] is Amyloid-beta precursor protein (Homo sapiens) (UniProt P05067). Briefly: Inhibition of self-induced amyloid beta (1 to 42 residues) (unknown origin) aggregation assessed as reduction in plaques formation measured after 72 hrs by FE-SEM analysis. A digest of the protocol:
(§4)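 HFIP-pretreated Aβ1-42 incubated with or without inhibitor for 72 h; samples placed on carbon-coated copper grids, dried 1 h at 37 °C, imaged by FE-SEM. Glycine–NaOH buffer served as blank and Aβ alone as control.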

Assay [7] shares this target. In words: Inhibition of self-induced amyloid beta (1 to 42 residues) (unknown origin) aggregation assessed as reduction in fibrils formation measured after 72 hrs by FE-SEM analysis. A digest of the protocol:
as §4

The target of assay [8] is T3, Cholinesterase. Briefly: Inhibition of recombinant BuChE (unknown origin) using BTCI as substrate preincubated for 30 mins followed by substrate addition by TECAN multiplate reader analysis. A digest of the protocol: as §3

Calls of active or inactive are those of the source. The rule behind the calls is not given here.

A word on the inhibition: it is the percentage by which the read-out fell short of the control. By IC50 is commonly meant the concentration that inhibits the measured activity by half.

T3 sequence (P06276 whole entry): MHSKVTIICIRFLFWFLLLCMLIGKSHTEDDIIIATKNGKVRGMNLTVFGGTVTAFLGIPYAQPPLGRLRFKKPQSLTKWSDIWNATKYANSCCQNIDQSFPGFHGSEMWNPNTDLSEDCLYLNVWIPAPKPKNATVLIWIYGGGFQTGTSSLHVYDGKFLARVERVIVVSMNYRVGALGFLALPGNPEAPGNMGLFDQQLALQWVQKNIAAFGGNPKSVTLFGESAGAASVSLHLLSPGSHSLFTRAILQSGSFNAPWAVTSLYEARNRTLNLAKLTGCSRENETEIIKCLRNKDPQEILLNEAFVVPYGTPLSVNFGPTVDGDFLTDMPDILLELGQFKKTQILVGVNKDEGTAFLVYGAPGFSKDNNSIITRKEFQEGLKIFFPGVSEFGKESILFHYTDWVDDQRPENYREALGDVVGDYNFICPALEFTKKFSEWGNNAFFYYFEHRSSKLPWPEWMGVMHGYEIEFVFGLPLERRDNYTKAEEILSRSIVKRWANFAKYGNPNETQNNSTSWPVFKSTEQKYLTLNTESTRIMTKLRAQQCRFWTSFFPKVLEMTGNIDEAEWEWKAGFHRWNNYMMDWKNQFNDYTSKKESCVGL
Amyloid-beta precursor protein (Homo sapiens), sequence (P05067 whole entry, the tested form may be a part): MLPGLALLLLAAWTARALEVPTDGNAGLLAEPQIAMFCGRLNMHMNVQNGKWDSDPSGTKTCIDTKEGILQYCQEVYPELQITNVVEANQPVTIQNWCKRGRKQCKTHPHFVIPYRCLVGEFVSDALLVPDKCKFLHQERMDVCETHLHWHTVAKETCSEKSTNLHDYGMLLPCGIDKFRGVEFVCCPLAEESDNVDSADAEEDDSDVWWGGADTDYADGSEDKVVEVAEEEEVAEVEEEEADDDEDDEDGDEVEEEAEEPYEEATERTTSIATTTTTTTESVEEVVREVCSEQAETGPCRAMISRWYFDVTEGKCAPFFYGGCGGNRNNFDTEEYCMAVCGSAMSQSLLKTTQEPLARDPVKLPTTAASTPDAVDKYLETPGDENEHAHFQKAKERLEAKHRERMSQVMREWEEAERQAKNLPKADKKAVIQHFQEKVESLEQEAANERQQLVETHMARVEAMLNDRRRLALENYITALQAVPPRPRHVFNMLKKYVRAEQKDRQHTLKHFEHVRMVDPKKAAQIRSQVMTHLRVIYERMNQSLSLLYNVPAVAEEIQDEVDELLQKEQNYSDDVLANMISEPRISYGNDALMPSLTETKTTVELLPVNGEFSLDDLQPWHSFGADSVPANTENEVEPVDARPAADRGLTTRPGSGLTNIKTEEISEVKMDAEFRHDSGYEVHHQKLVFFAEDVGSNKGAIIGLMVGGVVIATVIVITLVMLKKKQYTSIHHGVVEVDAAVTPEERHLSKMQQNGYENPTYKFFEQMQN

As to `C#CCCCOc1c(CN2CCN(Cc3ccccc3)CC2)cc(-c2cc(=O)c3ccccc3o2)cc1OC`, the inhibition in assay [1] is 22.9%; in assay [3], 28.1%; in assay [5] it was 7.42%. The inhibition at 20 µM in assay [2] was 5.26%; in assay [4], 22.8%.

As for `C#CCCCOc1c(CN2CCOCC2)cc(-c2cc(=O)c3ccccc3o2)cc1CN1CCOCC1`, the inhibition was determined as 23.9% in assay [1], 26.9% in assay [3] and 1% in assay [5]. Moreover, the inhibition at 20 µM in assay [4] came out at 18.1%.

For the compound `C#CCCCOc1c(CN2CCCCC2)cc(-c2cc(=O)c3ccccc3o2)cc1OC`, the inhibition at 20 µM in assay [2] stood at 0.75%; in assay [4] it was 15.6%. Besides, in assay [5], the inhibition is 21.6%.

Turning to `C#CCCCOc1c(CN2CCOCC2)cc(-c2cc(=O)c3ccccc3o2)cc1OCC`, the inhibition at 20 µM in assay [4] is 18.2%. Moreover, the inhibition in assay [5] amounted to 6.37%.

Consider `C#CCCCOc1c(CN2CCCCC2)cc(-c2cc(=O)c3ccccc3o2)cc1OCC`, for which, in assay [4], the inhibition at 20 µM amounted to 15.6%. Also, in assay [5], the inhibition was 3.36%.

Regarding `C#CCCCOc1c(CN2CCN(c3ccccc3)CC2)cc(-c2cc(=O)c3ccccc3o2)cc1OC`, the inhibition at 20 µM in assay [2] was found to be 2.6%; in assay [4] it was 13.1%. Besides, the inhibition in assay [5] was determined as 1.69%.

With `Oc1ccc(/C=C/c2cc(O)cc(O)c2)cc1`, the inhibition result in assay [6] and in assay [7] was “Active” throughout.

As for `C#CCCOc1c(CN2CCOCC2)cc(-c2cc(=O)c3ccccc3o2)cc1OCC`, the results for the inhibition in assay [1], in assay [3] and in assay [5] were 24.6%, 23.7% and 4.42%, respectively. In addition, the inhibition at 20 µM in assay [4] was found to be 6.89%.

Turning to `C#CCCCOc1c(CN2CCc3ccccc3C2)cc(-c2cc(=O)c3ccccc3o2)cc1OC`, the inhibition at 20 µM came to 11.3% in assay [2] and 19.8% in assay [4]. In assay [8], the IC50 amounted to 18.9 µM. Moreover, the inhibition in assay [5] came to 51.5%.

Consider `C#CCCCOc1c(CN2CCCCC2)cc(-c2cc(=O)c3ccccc3o2)cc1CN1CCCCC1`, for which the values for the inhibition in assay [1], in assay [3] and in assay [5] were 12%, 18% and 13.7%, respectively. For the same compound, the inhibition at 20 µM in assay [4] turned out to be 19.7%.

Take `C#CCCCOc1c(CN2CCOCC2)cc(-c2cc(=O)c3ccccc3o2)cc1OC`: the inhibition at 20 µM in assay [4] is 18.8%. In assay [5], the inhibition worked out at 3.35%.

Turning to `C#CCCOc1c(CN2CCN(c3ccccc3)CC2)cc(-c2cc(=O)c3ccccc3o2)cc1OC`, the values for the inhibition at 20 µM in assay [2] and in assay [4] were 9.14% and 35.4%, respectively. Further, the inhibition in assay [5] was 1.63%.

As to `C#CCOc1c(CN2CCOCC2)cc(-c2cc(=O)c3ccccc3o2)cc1CN1CCOCC1`, the values for the inhibition in assay [1], in assay [3] and in assay [5] were 14.4%, 23.3% and 9.03%, respectively. Also, the inhibition at 20 µM in assay [4] came out at 36.5%.

Regarding `C#CCCCOc1c(CN(C)Cc2ccccc2)cc(-c2cc(=O)c3ccccc3o2)cc1OC`, in assay [4], the inhibition at 20 µM was determined as 17.5%. For the same compound, in assay [5], the inhibition is 17.6%.

Turning to `C#CCOc1c(CN2CCOCC2)cc(-c2cc(=O)c3ccccc3o2)cc1OCC`, in assay [4], the inhibition at 20 µM amounted to 8.37%.

`C#CCOc1ccc(-c2cc(=O)c3ccccc3o2)cc1CN1CCOCC1`: the results for the inhibition in assay [1], in assay [3] and in assay [5] were 9%, 11.6% and 4.21%, respectively. Also, the inhibition at 20 µM in assay [4] is 28.1%.

As for `C#CCCOc1c(CN2CCOCC2)cc(-c2cc(=O)c3ccccc3o2)cc1OC`, the inhibition at 20 µM in assay [2] came out at 7.98%; in assay [4], 26.6%. For the same compound, in assay [5], the inhibition is 3.11%.

Take `C#CCOc1c(CN2CCOCC2)cc(-c2cc(=O)c3ccccc3o2)cc1OC`: the inhibition worked out at 36.1% in assay [1], 40.4% in assay [3] and 1.17% in assay [5]. The inhibition at 20 µM in assay [4] came to 15.1%.

The record behind these values is ChEMBL document CHEMBL6134795, “Mannich reaction mediated derivatization of chromones and their biological evaluations as putative multipotent ligands for the treatment of Alzheimer's disease” (RSC Med Chem, 2024).
